{"source": "ChEMBL document CHEMBL1134399", "about": "(J Med Chem, 2001)", "key": {"Somatostatin receptor": {"molecular_target": "Somatostatin receptor", "assay": "Antagonism of in vitro SRIF inhibition of GH release from rat pituitary cells in culture", "assay_type": "functional, cell-based", "details": "pituitary gland cell", "outline": "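Dispersed anterior pituitary cells from adult male rats, cultured 4–5 days at 37 °C. Six doses per plate, triplicate wells. GH measured by double antibody RIA. Antagonist IC50 versus SRIF is the mean ± SEM of n dose-response curves.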"}, "[1]": {"molecular_target": "Somatostatin receptor type 1 (Homo sapiens, UniProt P30872)", "sequence (P30872 whole entry)": "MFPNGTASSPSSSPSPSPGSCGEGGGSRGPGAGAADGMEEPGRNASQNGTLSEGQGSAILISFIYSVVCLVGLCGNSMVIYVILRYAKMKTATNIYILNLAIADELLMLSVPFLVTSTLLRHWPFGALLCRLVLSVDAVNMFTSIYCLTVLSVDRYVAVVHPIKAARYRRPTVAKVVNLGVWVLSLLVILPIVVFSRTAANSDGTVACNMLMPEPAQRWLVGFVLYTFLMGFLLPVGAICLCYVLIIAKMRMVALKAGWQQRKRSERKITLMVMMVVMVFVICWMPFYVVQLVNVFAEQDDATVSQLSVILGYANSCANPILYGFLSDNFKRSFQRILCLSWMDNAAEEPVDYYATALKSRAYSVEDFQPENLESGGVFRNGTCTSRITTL", "assay": "Ability to displace [125 I]labelled Tyr11-somatostatin from human hsst-1 receptor expressed on CHO cells", "assay_type": "cell-based", "outline": "(§1)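 Membranes from stably transfected CHO-K1 clones, prepared in ice-cold 50 mM Tris-HCl and resuspended in 10 mM Tris-HCl. Stopped by filtration through PEI-soaked GF/C filters. Nonspecific binding taken with 1.0 μM SRIF. Ki ± SEM from concentration-dependent displacement.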"}, "[2]": {"molecular_target": "Somatostatin receptor type 4 (Homo sapiens, UniProt P31391)", "sequence (P31391 whole entry)": "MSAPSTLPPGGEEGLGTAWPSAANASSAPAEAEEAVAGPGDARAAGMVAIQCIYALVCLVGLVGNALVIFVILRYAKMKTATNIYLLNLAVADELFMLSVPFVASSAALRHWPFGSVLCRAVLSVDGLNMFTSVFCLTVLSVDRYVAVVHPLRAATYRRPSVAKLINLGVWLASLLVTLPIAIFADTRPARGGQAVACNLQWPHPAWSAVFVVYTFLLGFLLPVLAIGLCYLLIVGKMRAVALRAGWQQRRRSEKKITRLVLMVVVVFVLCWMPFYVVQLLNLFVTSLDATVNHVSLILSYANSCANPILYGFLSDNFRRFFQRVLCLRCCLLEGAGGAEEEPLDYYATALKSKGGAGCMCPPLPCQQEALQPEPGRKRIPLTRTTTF", "assay": "Ability to displace [125 I]labelled Tyr11-somatostatin from human hsst-4 receptor expressed on CHO cells", "assay_type": "cell-based", "outline": "as §1"}, "[3]": {"molecular_target": "Somatostatin receptor type 5 (Homo sapiens, UniProt P35346)", "sequence (P35346 whole entry)": "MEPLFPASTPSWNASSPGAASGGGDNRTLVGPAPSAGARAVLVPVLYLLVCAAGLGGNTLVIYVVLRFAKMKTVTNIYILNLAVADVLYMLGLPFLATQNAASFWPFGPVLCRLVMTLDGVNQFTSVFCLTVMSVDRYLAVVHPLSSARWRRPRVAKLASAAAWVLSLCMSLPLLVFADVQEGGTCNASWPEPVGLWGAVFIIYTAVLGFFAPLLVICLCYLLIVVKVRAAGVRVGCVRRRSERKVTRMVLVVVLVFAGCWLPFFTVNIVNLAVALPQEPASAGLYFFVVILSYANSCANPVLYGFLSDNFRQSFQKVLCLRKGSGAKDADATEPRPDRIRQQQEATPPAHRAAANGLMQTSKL", "assay": "Ability to displace [125 I]labelled Tyr11-somatostatin from human hsst-5 receptor expressed on CHO cells", "assay_type": "cell-based", "outline": "as §1"}, "[4]": {"molecular_target": "Somatostatin receptor type 2 (Homo sapiens, UniProt P30874)", "sequence (P30874 whole entry)": "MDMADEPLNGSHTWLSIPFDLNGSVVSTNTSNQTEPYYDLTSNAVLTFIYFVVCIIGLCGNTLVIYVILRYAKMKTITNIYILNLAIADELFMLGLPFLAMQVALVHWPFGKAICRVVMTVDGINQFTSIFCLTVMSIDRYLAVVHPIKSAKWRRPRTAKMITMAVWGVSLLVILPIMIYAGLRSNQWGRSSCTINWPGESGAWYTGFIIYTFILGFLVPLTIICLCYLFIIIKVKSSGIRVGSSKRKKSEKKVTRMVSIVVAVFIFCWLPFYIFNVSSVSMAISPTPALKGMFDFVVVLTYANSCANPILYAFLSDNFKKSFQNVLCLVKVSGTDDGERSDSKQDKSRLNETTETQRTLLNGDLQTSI", "assay": "Ability to displace [125 I]labelled Tyr11-somatostatin from human hsst-2 receptor expressed on CHO cells", "assay_type": "cell-based"}, "[5]": {"molecular_target": "Somatostatin receptor type 3 (Homo sapiens, UniProt P32745)", "sequence (P32745 whole entry)": "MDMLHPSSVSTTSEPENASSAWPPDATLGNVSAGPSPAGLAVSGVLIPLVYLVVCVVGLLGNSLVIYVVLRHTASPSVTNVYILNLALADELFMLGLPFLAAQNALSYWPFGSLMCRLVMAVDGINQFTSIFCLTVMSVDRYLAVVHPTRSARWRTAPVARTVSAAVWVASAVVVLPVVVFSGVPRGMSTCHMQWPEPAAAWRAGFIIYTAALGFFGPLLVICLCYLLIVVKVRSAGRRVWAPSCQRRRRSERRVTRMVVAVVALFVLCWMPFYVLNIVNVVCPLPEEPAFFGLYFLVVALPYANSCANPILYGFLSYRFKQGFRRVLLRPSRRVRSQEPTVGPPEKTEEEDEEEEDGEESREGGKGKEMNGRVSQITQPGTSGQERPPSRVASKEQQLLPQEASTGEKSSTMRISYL", "assay": "Ability to displace [125 I]labelled Tyr11-somatostatin from human hsst-3 receptor expressed on CHO cells", "assay_type": "cell-based", "outline": "as §1"}}, "note": "Where a SMILES comes first, the peptide text is derived from it. Bridges are numbered along the chain shown (N, C = ends). [ ]: non-standard residue; d: D form. Phe(4-CF3) = N[C@@H](Cc1ccc(C(F)(F)F)cc1)C(=O)O; 2Nal = N[C@@H](Cc1ccc2ccccc2c1)C(=O)O; 3Pal = N[C@@H](Cc1cccnc1)C(=O)O; NMeK = CN[C@@H](CCCCN)C(=O)O"}
{"smiles": "CN[C@@H](Cc1ccc(Cl)cc1)C(=O)N[C@H]1CSSC[C@H](C(=O)N[C@@H](Cc2ccc3ccccc3c2)C(N)=O)NC(=O)[C@@H]([C@H](C)O)NC(=O)[C@H](CCCCN)NC(=O)[C@@H](Cc2c[nH]c3ccccc23)NC(=O)[C@H](Cc2cccnc2)NC1=O", "values": [{"measurement": "IC50", "setting": "Somatostatin receptor", "value": 7.8, "unit": "nM"}]}
{"smiles": "C[C@H](O)[C@H]1NC(=O)[C@H](CCCCN)N(C)C(=O)[C@@H](Cc2c[nH]c3ccccc23)N(C)C(=O)[C@H](Cc2cccnc2)NC(=O)[C@@H](NC(=O)[C@@H](N)Cc2ccc(Cl)cc2)CSSC[C@H](C(=O)N[C@@H](Cc2ccc3ccccc3c2)C(N)=O)NC1=O", "values": [{"measurement": "IC50", "setting": "Somatostatin receptor", "value": 2.5, "unit": "nM"}]}
{"smiles": "C[C@@H](O)[C@@H]1NC(=O)[C@H](CCN)NC(=O)[C@@H](Cc2c[nH]c3ccccc23)NC(=O)[C@H](Cc2cccnc2)NC(=O)[C@H](NC(=O)[C@@H](N)Cc2ccc(Cl)cc2)CSSC[C@@H](C(=O)N[C@@H](Cc2ccc3ccccc3c2)C(N)=O)NC1=O", "values": [{"measurement": "Ki", "setting": "[1]; cho", "value": "> 1000", "unit": "nM"}, {"measurement": "Ki", "setting": "[2]; cho", "value": "> 1000", "unit": "nM"}, {"measurement": "Ki", "setting": "[3]", "value": "> 1000", "unit": "nM"}, {"measurement": "Ki", "setting": "[4]; cho", "value": 317, "unit": "nM"}, {"measurement": "Ki", "setting": "[5]; cho", "value": 23.6, "unit": "nM"}]}
{"smiles": "C[C@@H](O)[C@@H]1NC(=O)[C@H](CCCCN)N(C)C(=O)[C@@H](Cc2c[nH]c3ccccc23)NC(=O)[C@H](Cc2cccnc2)NC(=O)[C@H](NC(=O)[C@@H](N)Cc2ccc(C(F)(F)F)cc2)CSSC[C@@H](C(=O)N[C@@H](Cc2ccc3ccccc3c2)C(N)=O)NC1=O", "note": "(H-[Phe(4-CF3)][dC][3Pal][dW][NMeK]TC[2Nal]-NH2; disulfide 2-7)", "values": [{"measurement": "Ki", "setting": "[1]", "value": "> 1000", "unit": "nM"}, {"measurement": "Ki", "setting": "[2]", "value": 1250, "unit": "nM"}, {"measurement": "Ki", "setting": "[4]", "value": 11.3, "unit": "nM"}, {"measurement": "Ki", "setting": "[5]", "value": 40.2, "unit": "nM"}]}
